Here are results for 18 molecules from ChEMBL document CHEMBL1134416, “Statistical molecular design, parallel synthesis, and biological evaluation of a library of thrombin inhibitors” (J Med Chem, 2001).

Data set [1] in a line: Estimation of membrane permeability by migration behavior in micellar media. The class given is ADME. A digest of the protocol: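 Capillary electrophoresis in MEKC mode on untreated fused-silica capillaries (50 µm i.d., 26.5 cm effective length), 300 V/cm, capillary at 37.0 ± 0.1 °C for log k′. Micellar electrolyte: 100 mM sodium cholate in sodium phosphate buffer pH 7.4, I = 0.05. Rinses with 0.1 M NaOH, water, then electrolyte before each run. Hydrodynamic injection at 20 mbar for 5 s. Read-out: log k′.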

A short description of data set [2]: Estimation of membrane permeability. Type of data set: ADME.
The target of another data set is Prothrombin (Homo sapiens, UniProt P00734). The data set is described as follows: Inhibitory activity against thrombin.
In the next data set the target is T1, Serine protease 1 (Bos taurus, UniProt P00760).
T1 sequence (P00760 whole entry): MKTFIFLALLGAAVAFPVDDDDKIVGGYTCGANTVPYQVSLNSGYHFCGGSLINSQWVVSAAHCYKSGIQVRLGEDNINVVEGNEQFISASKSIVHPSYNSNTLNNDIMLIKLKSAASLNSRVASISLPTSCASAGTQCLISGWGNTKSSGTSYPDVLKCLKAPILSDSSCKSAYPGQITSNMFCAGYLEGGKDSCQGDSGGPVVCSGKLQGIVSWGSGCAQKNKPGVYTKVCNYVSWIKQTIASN
The data set can be described thus: Inhibitory activity against bovine Trypsin. In outline:
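Bovine trypsin at 0.25 mg/L final in 0.05 mol/L Tris-HCl pH 8.2 (20 °C) with 20 mM CaCl₂. Inhibitor at seven assay levels of […], preincubated 5 min with enzyme at 37 °C. S-2222 chromogenic substrate at assay levels of 15, 25 and 50 µM. A405 read every 10 s for 110 s. Ki obtained by linear regression.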

For `COc1ccc(C)cc1S(=O)(=O)Oc1cccc(OCCc2ccccc2)c1`, the “CE logK'” value in data set [1] is recorded as 1.4.
Same read-out and setting: the figure for `Cc1cc(OCCc2ccccc2)cc(OS(=O)(=O)c2ccccc2)c1` is 1.51.
Take `Cc1cc(OCCc2ccc(CN)cc2)cc(OS(=O)(=O)c2cccc(Cl)c2Cl)c1`: the “CE logK'” value in data set [1] is 0.97. The pKa – broadly, the negative logarithm of the acid dissociation constant – in data set [2] was 9. For the same molecule, the IC50 (as a rule, the concentration needed to halve the response being measured) on Prothrombin was 1230 nM.
For `Cc1cccc(S(=O)(=O)Oc2cccc(OCCc3ccc(CN)cc3)c2)c1`, in that order: 0.89, 9.4 and 58900 nM.
On to `COc1c(Cl)cc(Cl)cc1S(=O)(=O)Oc1cc(C)cc(OCCc2cccc(O)c2)c1`, for which the “CE logK'” value in data set [1] is recorded as 1.57.
For `Cc1cc(OCCc2ccc(C(=N)N)c(O)c2)cc(OS(=O)(=O)c2cccc(C)c2)c1`, in data set [1], the “CE logK'” value is recorded as 1.16. The pKa in data set [2] is 6.3. Besides, the inhibition constant (Ki) (commonly the equilibrium dissociation constant of an inhibitor or competing ligand from its target) at Serine protease 1 is 32400 nM. Further, on Prothrombin, the IC50 is 135 nM.
On to `O=S(=O)(Oc1cccc(OCCc2cccc(O)c2)c1)c1cccc(Cl)c1Cl`, for which the “CE logK'” value in data set [1] is reported as 1.41.
Take `CCc1cc(OCCc2ccccc2)cc(OS(=O)(=O)c2cc(Cl)ccc2Cl)c1`: in data set [1], the “CE logK'” value is listed as 1.85.
Turning to `CCc1cc(OCCc2ccc(CN)cc2)cc(OS(=O)(=O)c2cc(C)ccc2OC)c1`, the “CE logK'” value in data set [1] is 0.87. Moreover, the pKa in data set [2] is 9.3. At Serine protease 1, this molecule had a Ki of 6170 nM.
Take `CCc1cc(OCCc2cccc(O)c2)cc(OS(=O)(=O)c2cc(C)ccc2OC)c1`: the “CE logK'” value in data set [1] is 1.3.
Consider `NCc1ccc(CCOc2cccc(OS(=O)(=O)c3ccccc3)c2)cc1O`, for which the “CE logK'” value in data set [1] is 0.85. The pKa in data set [2] is 8.3. This molecule also had an IC50 against Prothrombin of 10700 nM.
For `CCc1cc(OCCc2ccc(CN)c(O)c2)cc(OS(=O)(=O)c2cccc(Cl)c2Cl)c1`, in that order: 1.08, 8.3 and 11200 nM.
Take `CCc1cc(OCCc2ccc(C(=N)N)cc2)cc(OS(=O)(=O)c2ccccc2)c1`: the “CE logK'” value in data set [1] was 0.88. Besides, the pKa in data set [2] is 10.9. The same molecule had an IC50 against Prothrombin of 25.1 nM.
As for `COc1ccc(C)cc1S(=O)(=O)Oc1cccc(OCCc2ccc(C(=N)N)c(O)c2)c1`, the “CE logK'” value in data set [1] is listed as 1.08. For the same molecule, the pKa in data set [2] is 6.2. On Serine protease 1, this molecule had a Ki of 28200 nM. The same molecule had an IC50 against Prothrombin of 575 nM.
With `CCc1cc(OCCc2ccc(C(=N)N)c(O)c2)cc(OS(=O)(=O)c2cc(Cl)cc(Cl)c2OC)c1`, the “CE logK'” value in data set [1] is given as 1.27. Also, the pKa in data set [2] was 6.3.
Take `COc1c(Cl)cc(Cl)cc1S(=O)(=O)Oc1cccc(OCCc2ccc(C(=N)N)cc2)c1`: the “CE logK'” value in data set [1] is reported as 0.96. In addition, in data set [2], the pKa is 10.5. The same molecule showed a Ki on Serine protease 1 of 263 nM. Moreover, the IC50 at Prothrombin is 56.2 nM.
Turning to `Cc1cc(OCCc2ccc(CN)c(O)c2)cc(OS(=O)(=O)c2cc(Cl)ccc2Cl)c1`, the “CE logK'” value in data set [1] is 0.98. Further, in data set [2], the pKa is 8.6. Further, the IC50 on Prothrombin is 933 nM.
`CCc1cc(OCCc2cccc(O)c2)cc(OS(=O)(=O)c2ccccc2)c1`: the “CE logK'” value in data set [1] was 1.42.
